Source: PubChem (Broad Institute)
Rows were chosen to be rich in hits. Some 2.8% of all compounds tested hit in one or more screens of this group.
E-sel inducer – E-selectin induction on HUVECs. HUVEC E-selectin immunofluorescence imaging; normalized: neutral wells 0, TNF-alpha wells 100. activation, % at 7.58 µM. 0.37% of 260,000 active. P16581;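 active = mean E-selectin-positive cell signal at least 10% of the positive control, reached in at least 60% of replicates, without over 20% cell loss; inconclusive = no rule given, readout overlaps actives, possibly toxicity-flagged; inactive = the rest, including those meeting only one limit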
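Test system – human umbilical vein endothelial cells (HUVEC), E-selectin induction · Input – 3,000 HUVEC seeded per well · Buffer or medium – EGM-2, gelatin · Compound dosing – single-point compound dose · Detection – immunofluorescence imaging · Measure – percent E-selectin-positive cells · Controls – TNF-alpha high, DMSO low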
DENV2 CPE – inhibitors of DENV2 cytopathic effect; CPE inhibition, % at 9.99 µM; DENV2-infected cells, cytopathic effect rescue, plate reader; 1.7% of 350,000 active; AID 651640; in the data active = CPE inhibition above about 20%, passing the limit was not always enough; inconclusive = no clear call, values can overlap the other calls; tested in BHK-21 cells
SIRT5 inh – inhibitors of human sirtuin-5 desuccinylase; Purified SirT5, succinyl-peptide AMC, trypsin-coupled fluorescence; Q9NXA8; inhibition, % at 15 µM; AID 652115; 1.1% of 330,000 active; in the data active = inhibition above about 15%; inconclusive = no clear call, values can overlap the other calls
Target sequence (Q9NXA8 whole entry, looked up): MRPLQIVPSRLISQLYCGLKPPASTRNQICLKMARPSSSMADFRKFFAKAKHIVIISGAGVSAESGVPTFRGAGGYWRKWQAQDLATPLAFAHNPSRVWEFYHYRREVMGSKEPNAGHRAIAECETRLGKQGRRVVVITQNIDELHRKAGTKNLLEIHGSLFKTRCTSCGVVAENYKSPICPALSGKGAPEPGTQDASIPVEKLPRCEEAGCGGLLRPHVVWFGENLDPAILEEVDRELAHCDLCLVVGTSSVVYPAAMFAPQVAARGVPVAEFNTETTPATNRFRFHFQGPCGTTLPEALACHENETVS
Hits are given with their value; i = inactive; ? = inconclusive; nt = no result given.

SMILES	E-sel inducer	DENV2 CPE	SIRT5 inh
O=C(c1cccc(F)c1)N1C[C@H]2[C@@H](c3ccccc31)[C@@H](CO)N2C(=O)C1CCCCC1	i	i	i
C[C@H]1CN([C@@H](C)CO)C(=O)c2cc(NC(=O)Cn3cnnn3)ccc2O[C@@H]1CN(C)S(=O)(=O)c1cn(C)cn1	i	i	i
CC(=O)N(CC(C)C)C[C@H]1[C@@H](c2ccc(C3=CCCC3)cc2)[C@@H](CO)N1C(C)=O	i	i	i
COCC(=O)N1C[C@H](C)[C@@H](OC)CN(C)C(=O)c2cc(NC(=O)c3cc(C)on3)ccc2OC[C@H]1C	i	nt	nt
C[C@@H]1CN([C@@H](C)CO)C(=O)c2cc(NS(=O)(=O)c3ccccc3)ccc2O[C@@H]1CN(C)Cc1ccc(Oc2ccccc2)cc1	i	i	20.2
CN(C)CCCN1C(=O)[C@@]2(Cc3ccccc31)c1ccccc1C(=O)N(Cc1ccccc1C(F)(F)F)[C@H]2c1ccc(CO)cc1	nt	i	i
O=C(C[C@H]1CC[C@H](NS(=O)(=O)c2ccc(F)cc2)[C@H](CO)O1)NCc1ccncn1	i	23	i
CCCCn1c(N)c(N(CC)C(=O)c2cc(C)cc(C)c2)c(=O)[nH]c1=O	nt	35	i
C[C@@H]1CN([C@H](C)CO)C(=O)c2cccc(NC(=O)c3ccc(-c4nccs4)cc3)c2O[C@@H]1CN(C)C(=O)Nc1ccc(F)cc1	i	62.9	i
Cc1ccc(S(=O)(=O)N[C@H]2CC[C@H](CCNC(=O)CN3CCOCC3)O[C@@H]2CO)cc1	i	i	i
COc1ccc(NC(=O)N[C@H]2CC[C@H](CCn3cc(C4(O)CCCC4)nn3)O[C@@H]2CO)cc1	i	i	i
CN(C)C(=O)[C@@H]1[C@@H](CO)[C@@H]2Cn3c(ccc(-c4ccncc4)c3=O)[C@H]1N2CC1CCCC1	i	i	i
Cc1noc(C)c1NC(=O)N(C)C[C@@H]1OCCCC[C@@H](C)Oc2ccc(NS(=O)(=O)c3ccc(F)cc3)cc2C(=O)N([C@H](C)CO)C[C@@H]1C	i	i	i
CCCCOc1ccc(C(=O)NN2CCOCC2)cc1	nt	i	i
COc1ccc2c3c([nH]c2c1)[C@@H](CO)N(C(=O)CN1CCOCC1)CC31CN(C(=O)NC(C)C)C1	i	i	nt
O=C(C[C@@H]1CC[C@@H](NS(=O)(=O)c2ccccc2)[C@@H](CO)O1)NCc1ccncn1	i	i	i
C[C@H](CO)N1C[C@H](C)[C@@H](CN(C)Cc2ccc(C(=O)Nc3ccccc3N)cc2)Oc2ccc(NS(=O)(=O)c3cccs3)cc2C1=O	i	i	nt
C[C@@H]1CN([C@H](C)CO)C(=O)c2cc(NC(=O)Cn3cnnn3)ccc2O[C@@H]1CN(C)S(=O)(=O)c1ccc(Cl)cc1	i	i	i
COc1ccc(S(=O)(=O)N2CCCCN3[C@H](CO)[C@@H](c4ccc(C#CC5CC5)cc4)[C@@H]3C2)cc1	i	i	19.8
COCC(=O)N1CC2(C1)[C@H](c1ccc(-c3cccc(C)c3)cc1)[C@@H](CO)N2C(=O)C1CC1	i	i	i
COc1ccc(CNC(=O)Nc2ccc3c(c2)c(=O)n(C)n3Cc2cc(C)cc(C)c2)cc1	i	32	nt
CCCN(C)C[C@@H]1Oc2cc(-c3cncnc3)ccc2S(=O)(=O)N([C@@H](C)CO)C[C@@H]1C	i	nt	nt
CCCN(C)C[C@H]1OCCCC[C@@H](C)Oc2ccc(NS(=O)(=O)c3ccc(OC)cc3)cc2C(=O)N([C@H](C)CO)C[C@@H]1C	i	55	i
COc1ccc(C2c3[nH]c4ccccc4c3C[C@H]3C(=O)N(c4ccccc4C(=O)N4CCC(C(=O)O)CC4)C(=O)N23)cc1 (stereo partly drawn)	nt	i	i
CCCNC(=O)N1C[C@H](O)COC[C@H]2O[C@H](CC(=O)NCc3ccc(Cl)c(Cl)c3)CC[C@@H]21	i	i	i
SMILES	E-sel inducer	DENV2 CPE	SIRT5 inh
COc1ccccc1NC(=O)N1CC(=O)N2[C@H](CO)[C@@H](c3ccc(-c4ccccc4)cc3)[C@H]2C1	i	i	i
COc1ccc(C(C(=O)NCc2ccccc2)n2c(-c3ccccn3)nc3ccccc32)cc1 (stereo not drawn)	i	i	nt
COc1ccc(S(=O)(=O)N(C)C[C@@H]2Oc3cc(-c4cccc(F)c4)ccc3S(=O)(=O)N([C@@H](C)CO)C[C@@H]2C)cc1	i	i	i
C[C@H](CO)N1C[C@H](C)[C@H](CN(C)C(=O)C2CCCCC2)OCCCC[C@H](C)Oc2ccc(NC(=O)Nc3cccc4ccccc34)cc2C1=O	i	i	i
Cc1ccc(S(=O)(=O)Nc2ccc3c(c2)C(=O)N([C@@H](C)CO)C[C@H](C)[C@@H](CN(C)S(C)(=O)=O)OCCCC[C@H](C)O3)cc1	i	29	i
C[C@H]1CN([C@@H](C)CO)C(=O)c2cccc(NC(=O)Nc3cccc4ccccc34)c2O[C@H]1CN(C)Cc1ccccc1	i	i	i
COc1ccc(NC(=O)N2C[C@H](O)COC[C@@H]3O[C@@H](CC(=O)N4CCCCC4)CC[C@H]32)cc1	i	i	25
COc1ccc(S(=O)(=O)N(C)C[C@H]2OCCCC[C@@H](C)Oc3ccc(NS(=O)(=O)c4cccs4)cc3C(=O)N([C@@H](C)CO)C[C@H]2C)cc1	i	23	i
C[C@@H]1CN([C@@H](C)CO)S(=O)(=O)c2ccc(C#C[C@@H](C)O)cc2O[C@@H]1CN(C)Cc1ccc(-c2ccccc2)cc1	i	i	24
COc1cccc(S(=O)(=O)Nc2ccc3c(c2)OC[C@@H](C)N(Cc2ccccc2F)C[C@@H](C)[C@@H](OC)CN(C)C3=O)c1	i	?	i
Cc1noc(C)c1NC(=O)N(C)C[C@H]1OCc2cn(nn2)CCCC(=O)N([C@H](C)CO)C[C@H]1C	i	nt	nt
CN1[C@@H]2Cn3c(ccc(-c4ccccc4)c3=O)[C@H]1[C@@H](C(=O)N1CCC(Cc3ccccc3)CC1)[C@@H]2CO	i	i	i
C[C@H](NC(=O)c1nc[nH]c1C(=O)N[C@@H](CCCCNC(=O)OC(C)(C)C)C(=O)OC(C)(C)C)C(=O)OCc1ccccc1	nt	?	i
CC(C)OC(=O)N(C)C[C@H]1OCc2ccccc2-c2c(n(C)c3ccccc23)C(=O)N([C@H](C)CO)C[C@@H]1C	i	i	i
C[C@H](CO)N1C[C@H](C)[C@H](CN(C)C)Oc2c(NC(=O)c3ccc(-c4nccs4)cc3)cccc2C1=O	i	i	i
CN1CCN(C(=O)C[C@@H]2C[C@@H]3c4cc(NC(=O)Nc5ccc(C(F)(F)F)cc5)ccc4O[C@@H]3[C@@H](CO)O2)CC1	i	i	i
COc1ccccc1CNC(=O)C[C@H]1CC[C@@H](NC(C)=O)[C@@H](CO)O1	i	i	i
C[C@@H]1CN([C@H](C)CO)C(=O)c2cc(NC(=O)Cc3cn(C)c4ccccc34)ccc2O[C@@H]1CN(C)C(=O)Nc1cccc2ccccc12	nt	i	i
COc1ccc(S(=O)(=O)Nc2ccc3c(c2)C(=O)N([C@H](C)CO)C[C@@H](C)[C@H](CN(C)Cc2ccc4c(c2)OCO4)OCCCC[C@H](C)O3)cc1	i	i	i
C[C@@H]1CN([C@@H](C)CO)C(=O)c2cc(NC(=O)Nc3cccc4ccccc34)ccc2O[C@@H](C)CCCCO[C@H]1CN(C)C(=O)C1CCCCC1	i	22.2	i
C[C@@H]1CCCCO[C@H](CN(C)C(=O)NC2CCCCC2)[C@@H](C)CN([C@H](C)CO)C(=O)c2cc(NS(=O)(=O)c3ccccc3)ccc2O1	i	i	i
COCC(=O)Nc1ccc2c(c1)OC[C@@H](C)N(C(=O)COC)C[C@@H](C)[C@H](OC)CN(C)C2=O	i	53	nt
Cc1ccc(S(=O)(=O)N(C)C[C@@H]2Oc3c(NS(C)(=O)=O)cccc3C(=O)N([C@H](C)CO)C[C@H]2C)cc1	i	i	i
